# In ChEMBL document CHEMBL1157465, “Design, synthesis, and biological evaluation of novel 3-aryl-4-(1H-indole-3yl)-1,5-dihydro-2H-pyrrole-2-ones as vascular endothelial growth factor receptor (VEGF-R) inhibitors” (J Med Chem, 2008):
# Columns and labels:
# [1] = target: Cyclin-dependent kinase 4/cyclin D1 (Homo sapiens, UniProt P11802); assay: Inhibition of human recombinant CDK4/cyclin D1; type: protein-complex assay
# How it was run: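 CDK4/CycD1 (human, baculovirus/Sf9, affinity-purified) with Rb-CTF as substrate. The radiometric FlashPlate assay held 1 µM [γ-33P]ATP in HEPES-NaOH pH 7.5 with 3 mM MgCl2 and 3 mM MnCl2.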
# [2] = target: Vascular endothelial growth factor receptor 2 (Homo sapiens, UniProt P35968); assay: Inhibition of human recombinant VEGFR2
# How it was run: (§1)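 Recombinant human tyrosine kinases (EPHB4, TIE2, VEGF-R2, VEGF-R3), expressed in Sf9 insect cells as GST- or His-fusions, with poly(Glu,Tyr) 4:1 as substrate. Conditions: 1 µM [γ-33P]ATP, pH 7.5 HEPES buffer with Mg/Mn, DTT and vanadate, 30 °C for 80 min, 1% DMSO. Ten concentrations were tested and IC50 came from scintillation counting of incorporated 33P.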
# Aurora kinase B = Aurora kinase B (Homo sapiens, UniProt Q96GD4); assay: Inhibition of human recombinant Aurora B
# How it was run: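 Aurora-A or Aurora-B, human cDNA expressed in Sf9 cells as tagged recombinant protein, phosphorylating Tetra(LRRWSLG). Reactions used 60 mM HEPES pH 7.5, Mg2+/Mn2+ (3 mM each), 1.2 mM DTT, vanadate and 1 µM [γ-33P]ATP, ran 80 min at 30 °C and were stopped with 2% H3PO4.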
# [3] = target: T1, NUAK family SNF1-like kinase 1 (Homo sapiens, UniProt O60285); assay: Inhibition of human recombinant ARK5
# T1 sequence (O60285 whole entry): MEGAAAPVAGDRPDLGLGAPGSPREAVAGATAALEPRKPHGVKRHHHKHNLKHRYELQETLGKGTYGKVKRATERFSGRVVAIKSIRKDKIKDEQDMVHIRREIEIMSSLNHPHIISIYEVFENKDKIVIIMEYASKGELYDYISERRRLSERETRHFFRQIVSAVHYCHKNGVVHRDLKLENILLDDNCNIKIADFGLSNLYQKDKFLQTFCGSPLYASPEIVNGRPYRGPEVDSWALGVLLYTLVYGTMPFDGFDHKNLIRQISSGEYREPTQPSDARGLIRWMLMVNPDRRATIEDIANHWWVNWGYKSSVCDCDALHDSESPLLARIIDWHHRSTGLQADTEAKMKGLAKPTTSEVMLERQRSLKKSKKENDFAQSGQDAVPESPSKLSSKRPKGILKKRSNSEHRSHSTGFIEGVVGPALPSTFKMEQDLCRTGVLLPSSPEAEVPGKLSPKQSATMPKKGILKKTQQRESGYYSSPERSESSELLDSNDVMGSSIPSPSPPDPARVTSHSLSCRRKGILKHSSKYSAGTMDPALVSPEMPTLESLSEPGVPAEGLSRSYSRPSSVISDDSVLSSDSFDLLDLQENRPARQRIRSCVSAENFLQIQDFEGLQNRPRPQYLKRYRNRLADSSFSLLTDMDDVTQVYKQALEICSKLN
# How it was run: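 Human ARK5 made in Sf9 cells by baculovirus (GST- or His-tagged, affinity-purified) and read by autophosphorylation in a 33PanQinase radiometric assay. Buffer: 60 mM HEPES-NaOH pH 7.5, 3 mM MgCl2, 3 mM MnCl2, 3 µM orthovanadate, 1.2 mM DTT, PEG20000 and 1 µM [γ-33P]ATP.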
# Homo sapiens [4] = organism: Homo sapiens; assay: Antiangiogenic activity in VEGF-induced HLMEC assessed as number of sprouts per bead at 2.6 uM after 24 hrs by sprouting assay; type: functional
# How it was run: (§2)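 HLMEC seeded on cytodex-3 microcarrier beads and embedded in 3D fibrinogen gel with 20 ng/mL VEGF plus compound at a final 1.3 or 2.6 µM (from 1 mM DMSO stock). Gel polymerised with 0.65 U/mL thrombin and overlaid with MCDB131, 5% FCS, 5% human serum and 200 U/mL Trasylol. Negative control: gel without growth factors. After 24 h, fixed in 1% PFA; sprouts per 50 beads counted microscopically. Triplicates per condition, n = 9 experiments.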
# Angiopoietin-1 receptor = Angiopoietin-1 receptor (Homo sapiens, UniProt Q02763); assay: Inhibition of human recombinant TIE2; how it was run: as §1
# [5] = target: Proto-oncogene tyrosine-protein kinase Src (Homo sapiens, UniProt P12931); assay: Inhibition of human recombinant SRC
# How it was run: (§3)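 Human kinases expressed in Sf9 cells via baculovirus as GST or His fusions and affinity purified. 33PanQinase assay in 60 mM HEPES-NaOH pH 7.5, 3 mM MgCl2, 3 mM MnCl2, 3 µM orthovanadate, 1.2 mM DTT, 1 µM [γ-33P]ATP, 1% DMSO; 30 °C, 80 min. Substrates: poly(Glu,Tyr) 4:1 for ERBB2, IGF1-R and SRC; poly(Ala,Glu,Lys,Tyr) 6:2:5:1 for FLT3. IC50 from 10 concentrations by scintillation counting.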
# Homo sapiens [6] = organism: Homo sapiens; assay: Antiangiogenic activity in VEGF-induced HLMEC assessed as sprouts per bead at 1.3 uM after 24 hrs by sprouting assay; type: functional; how it was run: as §2
# [7] = target: Platelet-derived growth factor receptor beta (Homo sapiens, UniProt P09619); assay: Inhibition of human recombinant PDGFRbeta
# Focal adhesion kinase 1 = Focal adhesion kinase 1 (Homo sapiens, UniProt Q05397); assay: Inhibition of human recombinant FAK
# [8] = target: Mitogen-activated protein kinase kinase kinase 8 (Homo sapiens, UniProt P41279); assay: Inhibition of human recombinant COT
# How it was run: (§4)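 Human kinases expressed in Sf9 cells by baculovirus as GST or His fusions and affinity purified. Radiometric 33PanQinase assay: 60 mM HEPES-NaOH pH 7.5, 3 mM MgCl2, 3 mM MnCl2, 3 µM orthovanadate, 1.2 mM DTT, 1 µM [γ-33P]ATP, 50-400 ng enzyme, 1% DMSO; 30 °C, 80 min. Substrates: B-Raf-VE, MEK1 KM; CDK2/CycA, histone H1; CK2-A1, casein; COT, autophosphorylation. IC50 from 10 concentrations; 33Pi incorporation by scintillation.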
# Homo sapiens [9] = organism: Homo sapiens; assay: Induction of apoptosis in HDMEC assessed as cleaved caspase 3 at 1.3 uM after 24 hrs; type: functional
# How it was run: (§5)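 HDMEC incubated 24 h with compound. Adherent cells and supernatant harvested together, stained with an antibody to cleaved caspase-3, and analysed by FACS as percent apoptotic cells. Three independent repeats.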
# Homo sapiens [10] = organism: Homo sapiens; assay: Induction of apoptosis in HDMEC assessed as cleaved caspase 3 at 2.6 uM after 24 hrs; type: functional; how it was run: as §5
# Insulin receptor = Insulin receptor (Homo sapiens, UniProt P06213); assay: Inhibition of human recombinant INS-R
# [11] = target: Serine/threonine-protein kinase B-raf (Homo sapiens, UniProt P15056, V600E); assay: Inhibition of human recombinant B-Raf-V600E mutant; how it was run: as §4
# [12] = target: Cyclin-dependent kinase 2 (Homo sapiens, UniProt P24941); assay: Inhibition of human recombinant CDK2/cyclin A; how it was run: as §4
# [13] = target: Hepatocyte growth factor receptor (Homo sapiens, UniProt P08581); assay: Inhibition of human recombinant MET
# [14] = target: Receptor tyrosine-protein kinase erbB-2 (Homo sapiens, UniProt P04626); assay: Inhibition of human recombinant ERBB2; how it was run: as §3
# Aurora kinase B, sequence (Q96GD4 whole entry): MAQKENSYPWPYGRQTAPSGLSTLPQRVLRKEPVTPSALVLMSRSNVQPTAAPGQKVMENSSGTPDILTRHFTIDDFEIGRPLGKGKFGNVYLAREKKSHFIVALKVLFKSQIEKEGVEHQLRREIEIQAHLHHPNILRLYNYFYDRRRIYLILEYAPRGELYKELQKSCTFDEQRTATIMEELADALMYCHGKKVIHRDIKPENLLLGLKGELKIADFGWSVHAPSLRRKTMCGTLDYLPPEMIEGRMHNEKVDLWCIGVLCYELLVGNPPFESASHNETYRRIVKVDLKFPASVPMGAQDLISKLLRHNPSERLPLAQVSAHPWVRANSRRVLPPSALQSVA
# Vascular endothelial growth factor receptor 2, sequence (P35968 whole entry, the tested form may be a part): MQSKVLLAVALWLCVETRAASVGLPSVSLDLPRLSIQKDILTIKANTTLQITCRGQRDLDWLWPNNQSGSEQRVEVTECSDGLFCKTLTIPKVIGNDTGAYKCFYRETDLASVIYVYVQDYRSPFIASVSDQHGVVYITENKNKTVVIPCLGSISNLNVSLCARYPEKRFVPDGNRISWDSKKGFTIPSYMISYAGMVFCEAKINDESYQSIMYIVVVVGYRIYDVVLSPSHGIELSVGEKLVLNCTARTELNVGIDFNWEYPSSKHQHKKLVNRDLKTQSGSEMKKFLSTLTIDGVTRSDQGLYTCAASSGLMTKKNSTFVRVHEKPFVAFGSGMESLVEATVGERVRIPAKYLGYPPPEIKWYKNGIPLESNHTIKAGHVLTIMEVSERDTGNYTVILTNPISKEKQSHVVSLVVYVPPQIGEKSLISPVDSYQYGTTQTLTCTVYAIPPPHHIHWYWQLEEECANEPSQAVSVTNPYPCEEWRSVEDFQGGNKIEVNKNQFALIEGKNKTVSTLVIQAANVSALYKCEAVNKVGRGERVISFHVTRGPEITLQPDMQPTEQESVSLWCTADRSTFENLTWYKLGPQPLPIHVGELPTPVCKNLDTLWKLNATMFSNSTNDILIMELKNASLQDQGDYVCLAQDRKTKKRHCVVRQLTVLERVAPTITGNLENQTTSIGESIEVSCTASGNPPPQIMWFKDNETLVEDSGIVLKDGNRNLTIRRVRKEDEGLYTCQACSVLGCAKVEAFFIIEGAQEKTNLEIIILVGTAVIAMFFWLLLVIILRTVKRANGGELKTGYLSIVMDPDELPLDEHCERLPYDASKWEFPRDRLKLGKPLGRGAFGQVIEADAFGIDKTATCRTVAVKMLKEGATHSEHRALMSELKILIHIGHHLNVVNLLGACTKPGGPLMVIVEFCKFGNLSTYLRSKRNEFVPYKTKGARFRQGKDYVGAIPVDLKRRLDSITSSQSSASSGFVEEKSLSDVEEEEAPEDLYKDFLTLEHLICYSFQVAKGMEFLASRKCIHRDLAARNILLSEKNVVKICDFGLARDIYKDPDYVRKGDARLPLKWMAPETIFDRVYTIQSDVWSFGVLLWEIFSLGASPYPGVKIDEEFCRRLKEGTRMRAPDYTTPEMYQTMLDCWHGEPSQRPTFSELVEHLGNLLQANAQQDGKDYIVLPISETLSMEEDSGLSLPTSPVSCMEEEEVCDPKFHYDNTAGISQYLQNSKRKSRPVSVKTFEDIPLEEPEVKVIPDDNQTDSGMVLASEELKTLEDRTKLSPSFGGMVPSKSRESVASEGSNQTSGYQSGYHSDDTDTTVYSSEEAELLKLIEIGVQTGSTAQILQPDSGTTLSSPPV
# Cyclin-dependent kinase 4/cyclin D1, sequence (P11802 whole entry): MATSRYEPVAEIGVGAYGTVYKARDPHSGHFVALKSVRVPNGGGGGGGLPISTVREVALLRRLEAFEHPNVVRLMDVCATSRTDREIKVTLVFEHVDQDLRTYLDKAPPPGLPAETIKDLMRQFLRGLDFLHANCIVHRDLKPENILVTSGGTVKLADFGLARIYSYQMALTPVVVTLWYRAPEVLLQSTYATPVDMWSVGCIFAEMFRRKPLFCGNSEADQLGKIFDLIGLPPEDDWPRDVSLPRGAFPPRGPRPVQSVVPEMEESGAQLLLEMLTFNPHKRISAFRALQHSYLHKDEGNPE
# Cyclin-dependent kinase 4/cyclin D1, sequence (P24385 whole entry, further chain): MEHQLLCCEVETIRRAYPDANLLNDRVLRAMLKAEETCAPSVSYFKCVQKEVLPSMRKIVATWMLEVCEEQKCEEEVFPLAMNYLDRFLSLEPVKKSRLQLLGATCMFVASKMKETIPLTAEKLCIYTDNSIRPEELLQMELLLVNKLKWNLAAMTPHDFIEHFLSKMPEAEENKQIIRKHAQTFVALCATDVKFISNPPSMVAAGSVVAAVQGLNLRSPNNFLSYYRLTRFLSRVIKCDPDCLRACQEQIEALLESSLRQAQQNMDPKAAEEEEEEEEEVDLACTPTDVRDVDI
# Angiopoietin-1 receptor, sequence (Q02763 whole entry): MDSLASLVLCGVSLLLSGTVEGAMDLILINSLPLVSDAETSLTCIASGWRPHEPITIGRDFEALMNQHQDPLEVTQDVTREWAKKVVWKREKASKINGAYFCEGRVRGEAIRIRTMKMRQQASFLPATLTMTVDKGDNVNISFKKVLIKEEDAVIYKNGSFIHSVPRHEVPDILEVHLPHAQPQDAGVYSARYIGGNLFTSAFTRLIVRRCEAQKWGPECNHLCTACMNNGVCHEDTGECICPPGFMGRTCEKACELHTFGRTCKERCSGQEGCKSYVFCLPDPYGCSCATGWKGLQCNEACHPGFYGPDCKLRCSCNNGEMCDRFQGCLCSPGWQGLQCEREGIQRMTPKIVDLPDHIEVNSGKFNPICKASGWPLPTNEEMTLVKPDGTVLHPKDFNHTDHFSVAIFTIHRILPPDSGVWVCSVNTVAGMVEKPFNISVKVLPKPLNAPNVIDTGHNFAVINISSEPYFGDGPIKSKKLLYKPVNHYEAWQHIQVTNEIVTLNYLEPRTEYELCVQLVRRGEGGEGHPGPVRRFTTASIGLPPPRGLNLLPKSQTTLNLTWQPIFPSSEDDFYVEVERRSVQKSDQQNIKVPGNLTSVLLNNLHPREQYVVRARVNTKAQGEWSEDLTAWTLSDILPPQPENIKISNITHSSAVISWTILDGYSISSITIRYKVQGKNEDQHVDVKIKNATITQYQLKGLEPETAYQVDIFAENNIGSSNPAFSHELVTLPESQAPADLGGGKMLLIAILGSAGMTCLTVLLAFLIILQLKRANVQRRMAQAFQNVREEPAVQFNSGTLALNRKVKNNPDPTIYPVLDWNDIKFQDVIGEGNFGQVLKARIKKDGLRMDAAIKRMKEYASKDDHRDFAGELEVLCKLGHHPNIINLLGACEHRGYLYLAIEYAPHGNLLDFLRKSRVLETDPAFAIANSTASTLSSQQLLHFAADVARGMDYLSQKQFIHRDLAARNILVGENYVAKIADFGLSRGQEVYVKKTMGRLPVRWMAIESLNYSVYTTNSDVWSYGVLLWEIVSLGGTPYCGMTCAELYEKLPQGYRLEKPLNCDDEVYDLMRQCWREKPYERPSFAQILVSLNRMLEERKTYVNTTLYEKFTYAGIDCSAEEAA
# Proto-oncogene tyrosine-protein kinase Src, sequence (P12931 2-536 limits assumed): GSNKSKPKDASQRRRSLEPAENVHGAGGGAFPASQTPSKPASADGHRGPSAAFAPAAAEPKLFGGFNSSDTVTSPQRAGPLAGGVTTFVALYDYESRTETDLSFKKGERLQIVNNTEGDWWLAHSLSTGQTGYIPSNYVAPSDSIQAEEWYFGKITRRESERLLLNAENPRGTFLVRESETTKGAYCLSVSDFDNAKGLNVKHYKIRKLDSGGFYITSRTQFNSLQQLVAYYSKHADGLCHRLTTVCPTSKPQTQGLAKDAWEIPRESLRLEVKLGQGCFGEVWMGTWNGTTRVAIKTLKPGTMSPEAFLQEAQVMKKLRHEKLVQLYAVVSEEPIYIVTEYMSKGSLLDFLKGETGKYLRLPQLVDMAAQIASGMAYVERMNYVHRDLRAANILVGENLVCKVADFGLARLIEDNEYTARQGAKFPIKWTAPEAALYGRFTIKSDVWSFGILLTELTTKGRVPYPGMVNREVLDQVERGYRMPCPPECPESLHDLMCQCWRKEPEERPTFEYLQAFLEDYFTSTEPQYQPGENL
# Focal adhesion kinase 1, sequence (Q05397 whole entry): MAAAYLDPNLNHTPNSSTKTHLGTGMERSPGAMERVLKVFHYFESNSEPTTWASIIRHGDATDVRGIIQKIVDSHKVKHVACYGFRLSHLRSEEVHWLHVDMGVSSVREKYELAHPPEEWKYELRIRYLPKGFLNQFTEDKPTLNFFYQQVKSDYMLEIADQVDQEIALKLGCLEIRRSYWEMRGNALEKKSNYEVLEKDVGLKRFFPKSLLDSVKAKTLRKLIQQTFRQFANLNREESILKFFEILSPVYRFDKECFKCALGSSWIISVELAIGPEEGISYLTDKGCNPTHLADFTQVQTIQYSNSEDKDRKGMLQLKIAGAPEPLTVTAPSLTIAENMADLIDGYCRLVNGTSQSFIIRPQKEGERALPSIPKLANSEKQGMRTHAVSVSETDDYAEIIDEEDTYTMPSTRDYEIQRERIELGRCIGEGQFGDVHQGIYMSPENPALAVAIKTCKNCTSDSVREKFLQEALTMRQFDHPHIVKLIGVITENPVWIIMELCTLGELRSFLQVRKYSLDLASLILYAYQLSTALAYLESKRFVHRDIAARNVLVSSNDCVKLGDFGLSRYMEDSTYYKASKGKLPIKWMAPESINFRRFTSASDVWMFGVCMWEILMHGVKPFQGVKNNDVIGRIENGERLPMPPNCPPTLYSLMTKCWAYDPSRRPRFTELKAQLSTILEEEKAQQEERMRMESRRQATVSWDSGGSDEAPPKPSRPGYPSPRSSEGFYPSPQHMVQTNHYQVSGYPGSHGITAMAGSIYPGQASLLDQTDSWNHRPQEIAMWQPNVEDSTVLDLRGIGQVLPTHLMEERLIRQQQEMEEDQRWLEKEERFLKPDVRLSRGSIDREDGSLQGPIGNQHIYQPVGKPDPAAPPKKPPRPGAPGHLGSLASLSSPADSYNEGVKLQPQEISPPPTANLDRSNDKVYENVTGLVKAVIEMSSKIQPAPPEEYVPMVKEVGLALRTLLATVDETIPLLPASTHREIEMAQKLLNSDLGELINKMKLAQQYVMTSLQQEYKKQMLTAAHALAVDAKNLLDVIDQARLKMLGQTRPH
SMILES,IC50 [2] [µM],IC50 (Aurora kinase B) [µM],IC50 [3] [µM],IC50 (Angiopoietin-1 receptor) [µM],IC50 [5] [µM],IC50 [1] [µM],Activity (Homo sapiens [4]),inhibition (Homo sapiens [6]) [%],IC50 [7] [µM],IC50 (Focal adhesion kinase 1) [µM],IC50 [8] [µM],Activity (Homo sapiens [9]) [%],Activity (Homo sapiens [10]) [%],IC50 (Insulin receptor) [µM],IC50 [11] [µM],IC50 [12] [µM],IC50 [13] [µM],IC50 [14] [µM]
COc1ccc(C2=C(c3c[nH]c4ccccc34)C(=O)NC2)cc1,13,4.9,2,,,35,,,,,,,,,,,,
COc1cc(C2=C(c3c[nH]c4ccccc34)CNC2=O)cc(OC)c1OC,0.031,46,,5.2,14,,0.27,88,,9.5,32,25,42.1,,,,,
COc1cc(C2=C(c3cn(C)c4ccccc34)C(=O)NC2)cc(OC)c1OC,15,9.8,4.9,,,40,,,,50,,,,47,50,42,,
COc1cc(C2=C(c3cn(COC(C)(C)C)c4ccccc34)CNC2=O)cc(OC)c1OC,4.4,43,,11,4.4,27,,,38,28,9.6,,,27,38,23,29,25

# Now from value to compound, other results behind:
IC50 [2] [µM],IC50 (Aurora kinase B) [µM],IC50 [3] [µM],IC50 (Angiopoietin-1 receptor) [µM],IC50 [5] [µM],SMILES,IC50 [1] [µM],Activity (Homo sapiens [4]),inhibition (Homo sapiens [6]) [%],IC50 [7] [µM],IC50 (Focal adhesion kinase 1) [µM],IC50 [8] [µM],Activity (Homo sapiens [9]) [%],Activity (Homo sapiens [10]) [%],IC50 (Insulin receptor) [µM],IC50 [11] [µM],IC50 [12] [µM],IC50 [13] [µM],IC50 [14] [µM]
11,2.1,1.8,34,41,COc1cc(C2=C(c3c[nH]c4ccccc34)C(=O)NC2)cc(OC)c1OC,30,2.56,34,,,,,,,,,,
4.2,,34,25,,COc1cc(C2=C(c3cn(CC(O)CO)c4ccccc34)CNC2=O)cc(OC)c1OC (configuration not stated),,,,40,,,,,,,,,
